For data set [1], the species on record is Felis catus. The data set can be described thus: Inhibition of field stimulation-induced positive ionotrophic response in cat atria. As to conditions: Cardiac atrium. The format is functional.
The species named for data set [2] is Canis lupus familiaris. As to the kind of experiment: Inhibition of electric stimulated dog right cardioaccelerator nerve. The class given is functional. The method in brief: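 Dog cardioaccelerator nerve preparation under barbital (200 mg/kg) anaesthesia. Compounds given intravenously up to 1.0 mg/kg. Positive chronotropic responses read by cardiometer, with blood pressure taken from the right femoral artery.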

Data set [3] has as its system Canis familiaris. As to the kind of experiment: Toxicity in dog assessed as emesis at 2 mg/kg, sc. The format is organism-based, Canis lupus familiaris. Further details: dose 2 mg/kg, route subcutaneous. As to conditions: in vivo. The method in brief: (§1)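 Unanaesthetised dogs. For emesis, compound given sc and dogs watched 45 min for an emetic response. For antagonism, compound given sc and apomorphine 100 μg/kg 15 min later.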

Data set [4] has as its system Mus musculus. As to the kind of experiment: Toxicity in albino B.K.W mouse assessed as circling behaviour at 20 to 80 mg/kg, sc. The class given is organism-based. Details: dose 20-80 mg/kg, route subcutaneous. As to conditions: in vivo. A digest of the protocol: (§2)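 Mice dosed subcutaneously at 20, 40 and 80 mg/kg in 1 mL/kg, doses as free base. Climbing scored as all four paws on the wire, giving a climbing index (% time over 30 min after the first climb) and the maximum time of a single climb. Circling was tested in mice with a unilateral caudate-putamen electrolesion, pre-selected for circling of 7 or more revolutions/2 min in response to apomorphine. Stereotypy was also recorded.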

For data set [5], the system named is Canis familiaris. The data set can be described thus: Inhibition of apomorphine-induced emesis in dog at 2 mg/kg, sc. Further details: dose 2 mg/kg. The format is functional, organism-based. The settings on record: Canis lupus familiaris. The method in brief:
as §1

The test system of data set [6] is Mus musculus. As to the kind of experiment: Toxicity in albino B.K.W mouse assessed as climbing behaviour at 20 to 80 mg/kg, sc. The format is organism-based. Details: dose 20-80 mg/kg, route subcutaneous. As to conditions: in vivo. A digest of the protocol:
as §2

A short description of data set [7]: Toxicity in pigeon assessed as pecking. The settings on record: columbidae. A digest of the protocol:
(§3)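 Pigeons. Compounds given intramuscularly at up to 4 mg/kg to test induction of pecking. Antagonism of pecking induced by apomorphine (1.62 μM/kg) was also tested, and ED50 values were estimated.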

The test system of data set [8] is Mus musculus. The data set can be described thus: Toxicity in albino B.K.W mouse assessed as stereotyped behaviour at 20 to 80 mg/kg, sc. The class given is organism-based. Further details: dose 20-80 mg/kg, route subcutaneous. As to conditions: in vivo. The method in brief:
as §2

The species named for data set [9] is Rattus norvegicus. The data set can be described thus: Toxicity in Sprague-Dawley rat assessed as sniffing at 50 ug injection into nucleus accumbens. As to conditions: in vivo, other. The class given is organism-based. A digest of the protocol:
(§4)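 Male Sprague-Dawley rats (250 ± 25 g) with stereotaxic guide cannulae aimed at the nucleus accumbens. Tested 10–14 days after surgery with a bilateral 1 μL infusion over 60 s; each rat used once and placement checked histologically. Locomotion counted by photocell cage. Stereotypy scored, where 3–4 = biting, gnawing or licking. Pretreatments given ip: α-methyl-p-tyrosine 250 mg/kg 6 h before, or haloperidol 0.1, propranolol 5 or aceperone 2.5 mg/kg 30 min before.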

For data set [10], the species on record is Felis catus. The data set can be described thus: Inhibition of field stimulation-induced positive chronotrophic response in cat atria. The format is functional. As to conditions: Cardiac atrium.
The species named for data set [11] is Rattus norvegicus. The data set can be described thus: Toxicity in Sprague-Dawley rat assessed as locomotor hyperactivity treated bilateral injection into nucleus accumbens at 50 ug. As to conditions: in vivo, other. The format is organism-based. The method in brief:
as §4

For data set [12], the species on record is Rattus norvegicus. As to the kind of experiment: Toxicity in Sprague-Dawley rat assessed as gnawing up to 50 ug injection into nucleus accumbens. As to conditions: in vivo, other. The format is organism-based. A digest of the protocol: as §4
Data set [13] relates to Mus musculus. As to the kind of experiment: Toxicity in albino B.K.W mouse assessed as stereotyped head and limb movement at 40 to 80 mg/kg, sc. The format is organism-based. Further details: dose 40-80 mg/kg, route subcutaneous. The settings on record: in vivo. A digest of the protocol: as §2
For data set [14], the species on record is Rattus norvegicus. As to the kind of experiment: Toxicity in Sprague-Dawley rat assessed as licking up to 50 ug injection into nucleus accumbens. The class given is organism-based. As to conditions: in vivo, other. The method in brief: as §4
The species entered for data set [15] is Rattus norvegicus. The data set can be described thus: Toxicity in Sprague-Dawley rat assessed as biting up to 50 ug injection into nucleus accumbens. The format is organism-based. The settings on record: in vivo, other. A digest of the protocol: as §4
Data set [16] relates to Canis familiaris. As to the kind of experiment: Increase in resting heart rate in dog at 0.5 mg/kg, iv by cardiotachometer. The format is functional, organism-based. Further details: dose 0.5 mg/kg. As to conditions: Canis lupus familiaris. A digest of the protocol: (§5)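 Anaesthetised dog (barbital 200 mg/kg). Compounds given intravenously, highest dose tested 1.0 mg/kg. Blood pressure recorded from the right femoral artery and heart rate by cardiometer. Resting heart rate, blood pressure and positive chronotropic responses were assessed after dosing. Doses calculated as free base.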

The subject of data set [17] is Columbidae. As to the kind of experiment: Inhibition of apomorphine-induced pecking in pigeon. The class given is functional. A digest of the protocol: as §3
The subject of data set [18] is Canis familiaris. As to the kind of experiment: Increase in blood pressure in dog at 0.5 mg/kg, iv by cardiotachometer. The format is functional, Canis lupus familiaris. A digest of the protocol:
as §5

For data set [19], the species on record is Rattus norvegicus. The data set can be described thus: Toxicity in Sprague-Dawley rat assessed as hyperactivity treated intra-accumbens injection pretreated with alpha-methyl-p-tyrosine. The format is organism-based. As to conditions: in vivo, other. The method in brief: as §4
The species entered for data set [20] is Rattus norvegicus. The data set can be described thus: Toxicity in Sprague-Dawley rat assessed as hyperactivity treated intra-accumbens injection pretreated with aceperone. The format is organism-based. The settings on record: in vivo, other. The method in brief: as §4
Data set [21] deals with Canis familiaris. As to the kind of experiment: Increase in blood pressure in dog at 30 ug/kg, iv by cardiotachometer. The format is functional, Canis lupus familiaris. The method in brief: as §5
For data set [22], the species on record is Rattus norvegicus. The data set can be described thus: Toxicity in Sprague-Dawley rat assessed as hyperactivity treated bilateral injection into nucleus accumbens. The class given is organism-based. The settings on record: in vivo, other. A digest of the protocol: as §4
In data set [23] the test system is Canis familiaris. As to the kind of experiment: Increase in resting heart rate in dog at […], iv by cardiotachometer. As to conditions: Canis lupus familiaris. The format is functional, organism-based. A digest of the protocol:
as §5

The test system of data set [24] is Rattus norvegicus. As to the kind of experiment: Induction of rotation in rat with unilateral denervation of caudate nucleus at 4 mg/kg, sc. The class given is functional, organism-based. Details: dose 4 mg/kg. A digest of the protocol:
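Rats given a unilateral 6-hydroxydopamine injection into the substantia nigra. Compounds dosed subcutaneously and the rotations they induced were counted. Apomorphine served as the reference.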

The species entered for data set [25] is Rattus norvegicus. The data set can be described thus: Toxicity in Sprague-Dawley rat assessed as hyperactivity treated intra-accumbens injection pretreated with propranolol. The format is organism-based. As to conditions: in vivo, other. The method in brief:
as §4

For data set [26], the species on record is Rattus norvegicus. As to the kind of experiment: Toxicity in Sprague-Dawley rat assessed as hyperactivity treated intra-accumbens injection. The class given is organism-based. As to conditions: in vivo, other. The method in brief:
as §4

The species entered for data set [27] is Rattus norvegicus. The data set can be described thus: Toxicity in Sprague-Dawley rat assessed as hyperactivity treated intra-accumbens injection pretreated with haloperiodol. As to conditions: in vivo, other. The class given is organism-based. The method in brief:
as §4

The test system of data set [28] is Canis familiaris. The data set can be described thus: Increase in heart rate in dog assessed as beats at 30 ug/kg, iv by cardiotachometer. The format is functional, Canis lupus familiaris. The method in brief:
as §5

The subject of data set [29] is Canis familiaris. The data set can be described thus: Increase in blood pressure in dog at 50 ug/kg, iv by cardiotachometer. The class given is functional, Canis lupus familiaris. The method in brief:
as §5

The species entered for data set [30] is Rattus norvegicus. As to the kind of experiment: Toxicity in Sprague-Dawley rat assessed as hyperactivity treated bilateral injection into nucleus accumbens at > 6.25 ug. The class given is organism-based. The settings on record: in vivo, other. A digest of the protocol: as §4
The species named for data set [31] is Rattus norvegicus. As to the kind of experiment: Toxicity in Sprague-Dawley rat assessed as sniffing at 12.5 to 50 ug injection into nucleus accumbens. The class given is organism-based. As to conditions: in vivo, other. The method in brief: as §4
Data set [32] relates to Canis familiaris. The data set can be described thus: Increase in heart rate in dog assessed as beats at 50 ug/kg, iv by cardiotachometer. The class given is functional, Canis lupus familiaris. A digest of the protocol: as §5

SMILES strings stand for the structures. The source made the active and inactive calls. No cut-off for these calls is given here. Where only a bound is given, the exact number is not on record here.

In the case of `Br.CCNC(C)Cc1ccc(O)c(O)c1` (racemic), the inhibition result in data set [1], in data set [2] and in data set [10] was “inactive” each time. Also, the Activity entry in data set [3] is recorded as “Non-toxic”; in [4], “Non-toxic”; in data set [6], “Non-toxic”; in data set [7], “Non-toxic”; in [8], “Non-toxic”; in data set [9], “Toxic”. In addition, in data set [11], the Activity entry is recorded as “Toxic”. The outcome in data set [5] was inactive.
In the case of `Br.CCN(CC)C(C)Cc1ccc(O)c(O)c1` (racemic), the inhibition entry in [1], in data set [2] and in [10] was “inactive” each time. Moreover, the Activity result is “Non-toxic” in [12]; “Toxic” in data set [13]; “Non-toxic” in data set [14]; “Non-toxic” in data set [3]; “Non-toxic” in data set [4]; “Non-toxic” in [15]. For the same molecule, the Activity entry in [6] was “Non-toxic”; in data set [7], “Non-toxic”; in [8] it was “Non-toxic”; in data set [18], “<=10 mmHg”; in data set [11], “Toxic”. For the same molecule, the result in data set [5] and in data set [16] was inactive. The inhibition result in data set [17] is “Active”.
For the molecule `Br.CCCNC(C)Cc1ccc(O)c(O)c1` (racemic), the Activity result in [19] is “Non-toxic”; in [20], “Toxic”; in data set [21], 35%; in data set [22] it was “Toxic”; in data set [12], “Toxic”; in [14] it was “Toxic”. Moreover, the Activity entry was “Non-toxic” in [3]; “Non-toxic” in data set [4]; “Toxic” in data set [15]; “Non-toxic” in [6]; “Toxic” in data set [25]; “Non-toxic” in [7]. The Activity result in [8] was “Non-toxic”; in data set [26] it was “Toxic”; in [27], “Non-toxic”; in data set [28], 35 bpm. Further, the inhibition entry in [1], in [2] and in [10] was “inactive” throughout. In addition, in data set [23], the outcome was Active. Also, the outcome in [5] and in data set [24] was inactive.
For the molecule `Br.CC(N)Cc1ccc(O)c(O)c1` (racemic), the Activity result was “Non-toxic” in [19]; “Toxic” in [20]; 80% in data set [29]; “Toxic” in data set [30]; “Toxic” in data set [31]; “Non-toxic” in data set [3]. The Activity entry is “Non-toxic” in [4]; “Non-toxic” in data set [6]; “Toxic” in data set [25]; “Non-toxic” in data set [7]; “Non-toxic” in data set [8]; “Toxic” in [26]. Also, the Activity result is listed as “Non-toxic” in data set [27] and 50 bpm in [32]. Also, the inhibition result in [1], in data set [2] and in data set [10] was “inactive” throughout. Also, the outcome in [23] was Active. In addition, the result in data set [5] and in data set [24] was inactive. The inhibition result in data set [17] is “Active”.

These data come from ChEMBL document CHEMBL3244290, “N-Alkyl derivatives of (+/-)-alpha-methyldopamine” (J Med Chem, 1979).
